Data from ChEMBL document CHEMBL4138235, “Discovery of aliphatic-chain hydroxamates containing indole derivatives with potent class I histone deacetylase inhibitory activities” (Eur J Med Chem, 2018).

Experiments:
[1] = Inhibition of class 1 HDAC in human HeLa nuclear extracts using Boc-Lys(Ac)-AMC as substrate preincubated for 5 mins followed by substrate addition measured after 30 mins by fluorescence assay
[2] = system: A549; assay: Cytotoxicity against human A549 cells assessed as growth inhibition after 48 hrs by SRB assay; type: functional, cell-based; details: A549, 48 h
[3] = system: PC-3; assay: Cytotoxicity against human PC3 cells assessed as growth inhibition after 48 hrs by SRB assay; type: functional, cell-based; details: PC-3, 48 h
[4] = organism: Homo sapiens; assay: Potency index, ratio of SAHA IC50 to test compound IC50 for class 1 HDAC in human HeLa nuclear extracts
In short: (§1)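 Fluorogenic deacetylase assay in 15 mM Tris-HCl pH 8.1, 0.25 mM EDTA, 250 mM NaCl, 10% glycerol. Enzyme and compound preincubated 5 min at 30 °C. Substrates: Boc-Lys(Ac)-AMC for HeLa extract, Boc-Lys(TFA)-AMC for HDAC8, KI 177 for HDAC1/2. Reaction ran 30 min at 30 °C, then trypsin with SAHA developed it 20 min; read at ex 355/em 460 nm. 0.1% DMSO set as 100% and 2 µM SAHA as 0%; run in triplicate; IC50 ratios relative to SAHA.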

[5] = molecular target: T1, Histone deacetylase 8 (Homo sapiens, UniProt Q9BY41); assay: Inhibition of C-terminal His-tagged recombinant human HDAC8 (1 to 377 residues) expressed in baculovirus infected Sf9 insect cells using Boc-Lys(TFA)-AMC as substrate preincubated for 5 mins followed by substrate addition measured after 30 mins by fluorescence assay
T1 sequence (Q9BY41 whole entry): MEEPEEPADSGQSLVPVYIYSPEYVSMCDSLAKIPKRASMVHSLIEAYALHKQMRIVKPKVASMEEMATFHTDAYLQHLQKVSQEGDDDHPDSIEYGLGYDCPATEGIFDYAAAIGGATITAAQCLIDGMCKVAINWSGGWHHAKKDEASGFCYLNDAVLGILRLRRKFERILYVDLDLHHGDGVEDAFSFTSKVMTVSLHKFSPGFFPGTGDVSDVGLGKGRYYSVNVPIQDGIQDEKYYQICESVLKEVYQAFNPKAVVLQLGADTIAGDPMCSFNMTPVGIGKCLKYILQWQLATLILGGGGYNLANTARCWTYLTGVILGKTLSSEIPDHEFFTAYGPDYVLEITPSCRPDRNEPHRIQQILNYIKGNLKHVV

[6] = molecular target: T2, Histone deacetylase 7 (Homo sapiens, UniProt Q8WUI4); assay: Inhibition of N-terminal GST-tagged human HDAC7 expressed in baculovirus infected Sf9 insect cells preincubated for 5 mins followed by substrate addition measured after 30 mins by fluorescence assay
T2 sequence (Q8WUI4 whole entry): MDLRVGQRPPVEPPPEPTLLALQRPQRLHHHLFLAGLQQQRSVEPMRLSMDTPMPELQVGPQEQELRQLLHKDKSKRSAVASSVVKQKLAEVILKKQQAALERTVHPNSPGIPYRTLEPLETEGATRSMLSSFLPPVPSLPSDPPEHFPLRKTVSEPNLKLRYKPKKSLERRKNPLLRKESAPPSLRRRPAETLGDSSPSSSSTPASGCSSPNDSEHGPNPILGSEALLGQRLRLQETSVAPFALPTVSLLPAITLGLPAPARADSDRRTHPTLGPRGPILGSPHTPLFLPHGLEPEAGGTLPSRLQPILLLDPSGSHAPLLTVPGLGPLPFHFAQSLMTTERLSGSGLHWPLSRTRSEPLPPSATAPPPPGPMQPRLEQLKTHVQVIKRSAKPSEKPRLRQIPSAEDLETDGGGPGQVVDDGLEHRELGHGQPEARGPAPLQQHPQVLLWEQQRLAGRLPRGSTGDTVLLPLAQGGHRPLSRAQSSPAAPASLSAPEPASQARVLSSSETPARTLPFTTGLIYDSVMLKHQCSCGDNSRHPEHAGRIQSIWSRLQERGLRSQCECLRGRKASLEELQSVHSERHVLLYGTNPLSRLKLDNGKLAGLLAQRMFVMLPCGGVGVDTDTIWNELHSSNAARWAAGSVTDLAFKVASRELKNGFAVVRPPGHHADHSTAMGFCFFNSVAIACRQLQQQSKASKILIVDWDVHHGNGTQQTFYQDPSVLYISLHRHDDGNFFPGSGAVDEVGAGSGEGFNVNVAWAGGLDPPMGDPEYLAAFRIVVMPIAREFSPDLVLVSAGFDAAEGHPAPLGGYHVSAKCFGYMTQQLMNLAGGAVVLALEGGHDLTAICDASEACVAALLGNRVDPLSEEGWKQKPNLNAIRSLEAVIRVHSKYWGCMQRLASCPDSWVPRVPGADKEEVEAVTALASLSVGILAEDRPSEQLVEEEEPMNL

[7] = molecular target: Histone deacetylase 1 (Homo sapiens, UniProt Q13547); assay: Inhibition of C-terminal FLAG/His-tagged full length recombinant human HDAC1 expressed in baculovirus infected Sf9 insect cells using KI 177 as substrate preincubated for 5 mins followed by substrate addition measured after 30 mins by fluorescence assay
Sequence of Histone deacetylase 1 (Q13547 whole entry): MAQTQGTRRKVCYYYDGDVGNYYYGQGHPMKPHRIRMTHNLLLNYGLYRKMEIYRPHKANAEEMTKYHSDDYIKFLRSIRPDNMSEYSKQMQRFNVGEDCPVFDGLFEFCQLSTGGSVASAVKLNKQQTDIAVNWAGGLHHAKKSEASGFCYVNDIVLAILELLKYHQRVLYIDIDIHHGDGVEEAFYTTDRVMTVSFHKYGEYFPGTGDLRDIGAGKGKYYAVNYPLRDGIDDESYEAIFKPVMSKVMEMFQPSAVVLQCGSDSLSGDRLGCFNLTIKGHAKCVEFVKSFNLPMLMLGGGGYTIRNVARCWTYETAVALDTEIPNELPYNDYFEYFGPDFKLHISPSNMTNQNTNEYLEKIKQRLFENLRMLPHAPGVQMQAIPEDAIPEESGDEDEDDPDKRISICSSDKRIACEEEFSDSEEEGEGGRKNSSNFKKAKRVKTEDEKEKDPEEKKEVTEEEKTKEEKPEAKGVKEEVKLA

[8] = molecular target: Histone deacetylase 9 (Homo sapiens, UniProt Q9UKV0); assay: Inhibition of C-terminal His-tagged recombinant human HDAC9 expressed in baculovirus infected Sf9 insect cells preincubated for 5 mins followed by substrate addition measured after 30 mins by fluorescence assay
Sequence of Histone deacetylase 9 (Q9UKV0 whole entry): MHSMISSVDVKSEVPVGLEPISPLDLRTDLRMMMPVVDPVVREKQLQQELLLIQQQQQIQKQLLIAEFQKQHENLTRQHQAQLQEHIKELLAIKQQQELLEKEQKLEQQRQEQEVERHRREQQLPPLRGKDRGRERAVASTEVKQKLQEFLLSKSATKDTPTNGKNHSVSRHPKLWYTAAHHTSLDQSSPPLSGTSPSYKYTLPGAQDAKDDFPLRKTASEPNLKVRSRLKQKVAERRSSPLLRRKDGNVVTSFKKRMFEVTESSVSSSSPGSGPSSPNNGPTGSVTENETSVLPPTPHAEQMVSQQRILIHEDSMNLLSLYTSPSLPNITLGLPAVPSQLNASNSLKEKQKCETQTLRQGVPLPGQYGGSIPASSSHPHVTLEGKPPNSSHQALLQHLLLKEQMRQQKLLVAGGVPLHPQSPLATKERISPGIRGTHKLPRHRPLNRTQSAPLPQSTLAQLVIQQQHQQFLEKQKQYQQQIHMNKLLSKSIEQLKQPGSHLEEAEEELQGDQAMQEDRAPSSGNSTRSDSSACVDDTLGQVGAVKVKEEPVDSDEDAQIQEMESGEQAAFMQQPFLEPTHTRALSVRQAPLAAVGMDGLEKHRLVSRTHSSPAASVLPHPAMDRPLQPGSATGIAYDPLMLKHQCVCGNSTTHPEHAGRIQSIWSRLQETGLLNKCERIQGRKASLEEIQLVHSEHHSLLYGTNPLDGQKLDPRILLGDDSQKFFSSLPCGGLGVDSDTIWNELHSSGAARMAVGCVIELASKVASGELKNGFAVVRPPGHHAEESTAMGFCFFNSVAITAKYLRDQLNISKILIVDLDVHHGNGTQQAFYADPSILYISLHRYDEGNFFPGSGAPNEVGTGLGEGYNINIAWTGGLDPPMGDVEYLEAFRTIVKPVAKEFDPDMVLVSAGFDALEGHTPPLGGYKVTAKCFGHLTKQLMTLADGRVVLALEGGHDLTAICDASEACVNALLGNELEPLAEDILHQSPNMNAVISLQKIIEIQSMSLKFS

[9] = molecular target: T3, Histone deacetylase 2 (Homo sapiens, UniProt Q92769); assay: biochemical; type: cell-based, Sf9
T3 sequence (Q92769 whole entry): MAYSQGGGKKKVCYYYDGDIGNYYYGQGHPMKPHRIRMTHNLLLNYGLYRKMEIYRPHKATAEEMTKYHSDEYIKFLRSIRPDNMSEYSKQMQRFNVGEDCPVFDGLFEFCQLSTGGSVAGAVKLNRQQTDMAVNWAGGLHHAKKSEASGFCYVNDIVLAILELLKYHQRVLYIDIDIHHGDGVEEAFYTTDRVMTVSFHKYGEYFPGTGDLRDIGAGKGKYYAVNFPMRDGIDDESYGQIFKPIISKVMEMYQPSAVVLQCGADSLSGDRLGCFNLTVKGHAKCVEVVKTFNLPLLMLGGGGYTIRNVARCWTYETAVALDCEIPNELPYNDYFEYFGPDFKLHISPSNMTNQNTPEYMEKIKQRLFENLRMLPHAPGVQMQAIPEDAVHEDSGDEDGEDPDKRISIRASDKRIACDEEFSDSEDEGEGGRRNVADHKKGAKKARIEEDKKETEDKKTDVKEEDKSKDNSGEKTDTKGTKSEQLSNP

[10] = molecular target: Histone deacetylase 5 (Homo sapiens, UniProt Q9UQL6); assay: Inhibition of full length recombinant human HDAC5 preincubated for 5 mins followed by substrate addition measured after 30 mins by fluorescence assay
[11] = molecular target: Histone deacetylase 4 (Homo sapiens, UniProt P56524); assay: Inhibition of N-terminal GST/C-terminal His-tagged recombinant human HDAC4 (648 to 1057 residues) expressed in baculovirus infected Sf9 insect cells using Boc-Lys(TFA)-AMC as substrate preincubated for 5 mins followed by substrate addition measured after 30 mins by fluorescence assay
[12] = molecular target: T4, Protein deacetylase HDAC6 (Homo sapiens, UniProt Q9UBN7); assay: Inhibition of N-terminal GST-tagged human HDAC6 using Boc-Lys(Ac)-AMC as substrate preincubated for 5 mins followed by substrate addition measured after 30 mins by fluorescence assay
T4 sequence (Q9UBN7 whole entry): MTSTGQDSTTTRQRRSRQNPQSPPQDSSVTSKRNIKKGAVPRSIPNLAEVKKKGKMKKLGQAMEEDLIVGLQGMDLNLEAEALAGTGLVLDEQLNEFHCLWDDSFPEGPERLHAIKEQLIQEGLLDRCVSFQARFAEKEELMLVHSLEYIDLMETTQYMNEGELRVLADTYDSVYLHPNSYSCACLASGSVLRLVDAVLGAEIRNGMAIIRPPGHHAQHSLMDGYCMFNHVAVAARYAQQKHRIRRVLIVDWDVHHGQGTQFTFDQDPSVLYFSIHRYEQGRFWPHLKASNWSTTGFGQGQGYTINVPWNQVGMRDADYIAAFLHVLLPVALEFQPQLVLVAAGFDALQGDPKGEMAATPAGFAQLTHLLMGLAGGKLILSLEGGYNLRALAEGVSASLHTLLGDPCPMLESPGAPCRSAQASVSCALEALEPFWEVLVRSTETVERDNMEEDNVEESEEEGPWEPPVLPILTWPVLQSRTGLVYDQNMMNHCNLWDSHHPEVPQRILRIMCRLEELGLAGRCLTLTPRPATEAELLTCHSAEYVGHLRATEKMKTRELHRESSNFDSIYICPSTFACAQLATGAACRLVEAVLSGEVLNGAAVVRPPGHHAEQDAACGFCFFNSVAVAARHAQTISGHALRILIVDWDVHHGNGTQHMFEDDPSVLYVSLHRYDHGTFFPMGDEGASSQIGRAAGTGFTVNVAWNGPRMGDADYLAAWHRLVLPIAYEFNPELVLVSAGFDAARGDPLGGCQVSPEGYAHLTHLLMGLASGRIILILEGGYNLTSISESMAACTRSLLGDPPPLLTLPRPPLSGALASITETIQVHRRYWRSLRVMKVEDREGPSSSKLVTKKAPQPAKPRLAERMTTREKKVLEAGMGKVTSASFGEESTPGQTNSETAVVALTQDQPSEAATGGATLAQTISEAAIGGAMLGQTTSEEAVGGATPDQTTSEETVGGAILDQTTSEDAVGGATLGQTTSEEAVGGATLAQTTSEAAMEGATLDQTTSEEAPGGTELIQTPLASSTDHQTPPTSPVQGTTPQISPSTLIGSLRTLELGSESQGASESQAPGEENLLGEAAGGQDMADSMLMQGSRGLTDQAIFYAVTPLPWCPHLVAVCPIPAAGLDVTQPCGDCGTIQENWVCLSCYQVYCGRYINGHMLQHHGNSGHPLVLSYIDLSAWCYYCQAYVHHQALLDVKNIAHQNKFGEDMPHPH

[13] = molecular target: Histone deacetylase 3/Nuclear receptor corepressor 2 (HDAC3/NCoR2) (Homo sapiens, UniProt O15379); assay: Inhibition of C-terminal His-tagged/N-terminal GST-tagged full length recombinant human HDAC3/NcoR2 expressed in baculovirus infected Sf9 insect cells using KI 177 as substrate preincubated for 5 mins followed by substrate addition measured after 30 mins by fluorescence assay
Sequence of Histone deacetylase 3/Nuclear receptor corepressor 2 (HDAC3/NCoR2) (O15379 whole entry): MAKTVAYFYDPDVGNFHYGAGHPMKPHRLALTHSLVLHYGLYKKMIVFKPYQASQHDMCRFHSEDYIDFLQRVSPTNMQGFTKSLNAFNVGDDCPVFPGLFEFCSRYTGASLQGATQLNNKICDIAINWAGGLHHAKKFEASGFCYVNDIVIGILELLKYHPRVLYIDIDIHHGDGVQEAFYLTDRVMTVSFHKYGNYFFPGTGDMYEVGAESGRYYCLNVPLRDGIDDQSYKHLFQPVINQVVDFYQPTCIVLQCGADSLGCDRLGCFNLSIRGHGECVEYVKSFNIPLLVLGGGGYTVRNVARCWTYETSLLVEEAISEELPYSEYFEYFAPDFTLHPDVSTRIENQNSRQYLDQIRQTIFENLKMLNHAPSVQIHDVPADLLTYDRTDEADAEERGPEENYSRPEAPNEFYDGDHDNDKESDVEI
Sequence of Histone deacetylase 3/Nuclear receptor corepressor 2 (HDAC3/NCoR2) (Q9Y618 whole entry, further chain): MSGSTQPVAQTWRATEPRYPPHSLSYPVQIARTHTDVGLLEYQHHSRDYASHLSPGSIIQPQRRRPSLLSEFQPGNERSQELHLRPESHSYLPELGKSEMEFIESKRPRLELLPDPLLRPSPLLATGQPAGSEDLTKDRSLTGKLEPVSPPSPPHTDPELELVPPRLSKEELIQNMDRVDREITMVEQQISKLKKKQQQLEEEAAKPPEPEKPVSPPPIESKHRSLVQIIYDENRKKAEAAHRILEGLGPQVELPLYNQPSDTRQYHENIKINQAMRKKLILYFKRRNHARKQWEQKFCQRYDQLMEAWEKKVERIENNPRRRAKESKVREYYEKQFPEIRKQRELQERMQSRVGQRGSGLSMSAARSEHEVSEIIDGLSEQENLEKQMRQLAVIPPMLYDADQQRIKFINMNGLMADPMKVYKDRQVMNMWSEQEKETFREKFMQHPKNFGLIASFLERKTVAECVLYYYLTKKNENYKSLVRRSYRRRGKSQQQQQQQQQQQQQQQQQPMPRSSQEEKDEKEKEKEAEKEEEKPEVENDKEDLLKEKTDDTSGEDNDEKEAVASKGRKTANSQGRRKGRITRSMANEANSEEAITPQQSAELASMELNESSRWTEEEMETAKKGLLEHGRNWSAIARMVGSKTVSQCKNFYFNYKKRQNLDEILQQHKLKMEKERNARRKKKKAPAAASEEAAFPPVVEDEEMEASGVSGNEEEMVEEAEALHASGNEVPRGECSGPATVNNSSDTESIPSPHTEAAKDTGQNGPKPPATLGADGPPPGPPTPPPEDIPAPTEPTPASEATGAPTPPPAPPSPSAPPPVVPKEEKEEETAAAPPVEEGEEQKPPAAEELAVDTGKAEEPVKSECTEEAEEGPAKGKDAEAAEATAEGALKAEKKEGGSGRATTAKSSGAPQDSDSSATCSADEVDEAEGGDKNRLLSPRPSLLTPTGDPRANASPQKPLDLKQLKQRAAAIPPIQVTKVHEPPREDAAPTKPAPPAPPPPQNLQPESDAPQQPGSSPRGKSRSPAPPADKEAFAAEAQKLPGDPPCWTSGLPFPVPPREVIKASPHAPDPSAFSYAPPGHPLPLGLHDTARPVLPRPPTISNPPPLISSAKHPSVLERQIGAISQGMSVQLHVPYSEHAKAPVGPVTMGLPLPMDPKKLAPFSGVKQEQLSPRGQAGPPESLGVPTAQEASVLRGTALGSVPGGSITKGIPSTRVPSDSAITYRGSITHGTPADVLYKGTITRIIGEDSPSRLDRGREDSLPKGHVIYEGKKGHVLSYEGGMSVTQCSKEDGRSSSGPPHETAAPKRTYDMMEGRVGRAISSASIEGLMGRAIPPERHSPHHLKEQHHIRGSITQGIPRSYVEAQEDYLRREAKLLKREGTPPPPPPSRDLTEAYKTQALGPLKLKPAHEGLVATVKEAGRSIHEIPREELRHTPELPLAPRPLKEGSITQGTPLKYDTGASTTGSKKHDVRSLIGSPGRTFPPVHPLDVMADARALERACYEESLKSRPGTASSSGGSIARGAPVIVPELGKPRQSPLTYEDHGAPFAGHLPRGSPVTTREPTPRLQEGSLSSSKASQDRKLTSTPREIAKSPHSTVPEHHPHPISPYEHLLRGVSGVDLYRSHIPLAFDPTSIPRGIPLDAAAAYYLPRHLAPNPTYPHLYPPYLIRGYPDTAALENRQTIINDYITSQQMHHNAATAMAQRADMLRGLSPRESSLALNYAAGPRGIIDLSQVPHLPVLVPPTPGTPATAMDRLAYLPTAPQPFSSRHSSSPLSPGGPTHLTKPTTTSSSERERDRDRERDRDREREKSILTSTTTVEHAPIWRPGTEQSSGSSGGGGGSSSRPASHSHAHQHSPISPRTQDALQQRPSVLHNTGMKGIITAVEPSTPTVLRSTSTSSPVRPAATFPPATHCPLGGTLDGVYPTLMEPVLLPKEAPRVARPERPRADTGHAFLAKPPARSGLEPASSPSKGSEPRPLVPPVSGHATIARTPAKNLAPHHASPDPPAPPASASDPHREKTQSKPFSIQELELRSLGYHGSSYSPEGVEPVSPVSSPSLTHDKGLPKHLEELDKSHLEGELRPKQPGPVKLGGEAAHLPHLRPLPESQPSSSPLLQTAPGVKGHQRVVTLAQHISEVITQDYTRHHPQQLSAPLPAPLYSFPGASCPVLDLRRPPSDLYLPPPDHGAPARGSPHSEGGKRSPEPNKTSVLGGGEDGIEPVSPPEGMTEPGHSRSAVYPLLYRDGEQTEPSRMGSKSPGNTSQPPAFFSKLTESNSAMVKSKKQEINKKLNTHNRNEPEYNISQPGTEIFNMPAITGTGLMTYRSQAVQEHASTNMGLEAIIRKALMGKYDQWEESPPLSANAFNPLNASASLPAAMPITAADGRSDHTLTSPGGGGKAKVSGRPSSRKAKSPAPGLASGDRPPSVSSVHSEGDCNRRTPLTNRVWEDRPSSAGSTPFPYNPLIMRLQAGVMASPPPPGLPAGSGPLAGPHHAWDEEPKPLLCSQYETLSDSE

[14] = molecular target: T3, Histone deacetylase 2; assay: Potency index, ratio of SAHA IC50 to test compound IC50 for full length recombinant human HDAC2 expressed in baculovirus infected Sf9 insect cells; in short: as §1

Compound	IC50 [1]	IC50 [2]	IC50 [3]	also measured
O=C(CCCCCCC(=O)Nc1cccc(OCCn2ccc3ccccc32)c1)NO	0.0231 µM			
COc1cc2ccn(CCCCOc3ccccc3NC(=O)CCCCCCC(=O)NO)c2c(OC)c1OC	0.111 µM	4.8 µM	2.4 µM	
COc1cc2ccn(CCCOc3ccccc3NC(=O)CCCCCCC(=O)NO)c2c(OC)c1OC	0.111 µM	5 µM	3.9 µM	
COc1cc2ccn(CCCCOc3ccc(NC(=O)CCCCCCC(=O)NO)cc3)c2c(OC)c1OC	0.0464 µM	9.7 µM	7.7 µM	
COc1cccc2ccn(CCOc3cccc(NC(=O)CCCCCCC(=O)NO)c3)c12	0.0135 µM	1.9 µM	1.4 µM	
COc1ccc2ccn(CCOc3cccc(NC(=O)CCCCCCC(=O)NO)c3)c2c1	0.0149 µM	4.2 µM	1.8 µM	
COc1ccc2c(ccn2CCOc2cccc(NC(=O)CCCCCCCC(=O)NO)c2)c1	0.04 µM			
O=C(CCCCCCC(=O)Nc1cccc(OCCn2ccc3cc(Br)ccc32)c1)NO	0.0413 µM			
COc1ccc2c(ccn2CCOc2cccc(NC(=O)CCCCC(=O)NO)c2)c1	0.186 µM			
COc1cc2ccn(CCCOc3cccc(NC(=O)CCCCCCC(=O)NO)c3)c2c(OC)c1OC	0.0225 µM	2.7 µM	2.7 µM	Ratio IC50 [4]: 2 to 5
COc1cc2ccn(CCCCOc3cccc(NC(=O)CCCCCCC(=O)NO)c3)c2c(OC)c1OC	0.0178 µM	2.4 µM	2.1 µM	IC50 [5]: 0.752 µM; IC50 [6]: > 10 µM; IC50 [7]: 0.0293 µM; IC50 [8]: > 10 µM; IC50 [9]: 1 µM; IC50 [10]: > 10 µM; IC50 [11]: > 10 µM; Ratio IC50 [4]: 2 to 5; IC50 [12]: 0.0085 µM; IC50 [13]: 0.108 µM
COc1cc2ccn(CCCOc3ccc(NC(=O)CCCCCCC(=O)NO)cc3)c2c(OC)c1OC	0.139 µM	5.9 µM	6.9 µM	
COc1ccc2c(ccn2CCOc2cccc(NC(=O)CCCCCCCCC(=O)NO)c2)c1	0.298 µM			
COc1cc2ccn(CCOc3ccccc3NC(=O)CCCCCCC(=O)NO)c2c(OC)c1OC	0.11 µM	5.9 µM	5.6 µM	
COc1cc2ccn(CCOc3cccc(NC(=O)CCCCCCC(=O)NO)c3)c2c(OC)c1OC	0.0115 µM	2.4 µM	1.3 µM	IC50 [5]: 0.421 µM; Ratio IC50 [14]: 2; IC50 [6]: > 10 µM; IC50 [7]: 0.0111 µM; IC50 [8]: > 10 µM; IC50 [9]: 0.111 µM; IC50 [10]: > 10 µM; IC50 [11]: > 10 µM; Ratio IC50 [4]: 2 to 5; IC50 [12]: 0.0096 µM; IC50 [13]: 0.0725 µM
COc1cc2ccn(CCOc3ccc(NC(=O)CCCCCCC(=O)NO)cc3)c2c(OC)c1OC	0.0572 µM	4.9 µM	4.4 µM	
